Measured values taken from ChEMBL document CHEMBL1208778, “Synthesis and anti-cancer activity of chalcone linked imidazolones” (2010).
Values belong to the compound of their own block, whether it stands above or below them. Activity calls are given as the source filed them. No cut-off for these calls is given here.

What was measured:
Format in all cases: functional
[1] = Growth inhibition of human RPMI8266 cells
How it was run: (§1)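 Five-dose testing was run within the NCI (Bethesda) in vitro Anticancer Screen Program on a panel of 53 human tumour cell lines from nine cancer types. Growth inhibition is reported as GI50.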

K562 = experiment: Growth inhibition of human K562 cells; how it was run: as §1
A549 = experiment: Growth inhibition of human A549 cells; how it was run: as §1
EKVX = experiment: Growth inhibition of human EKVX cells; how it was run: as §1
HOP-62 = experiment: Growth inhibition of human HOP62 cells; how it was run: as §1
HOP-92 = experiment: Growth inhibition of human HOP92 cells; how it was run: as §1
NCI-H226 = experiment: Growth inhibition of human NCI-H226 cells; how it was run: as §1
NCI-H23 = experiment: Growth inhibition of human NCI-H23 cells; how it was run: as §1
NCI-H322M = experiment: Growth inhibition of human NCI-H322M cells; how it was run: as §1
NCI-H460 = experiment: Growth inhibition of human NCI-H460 cells; how it was run: as §1
NCI-H522 = experiment: Growth inhibition of human NCI-H522 cells; how it was run: as §1
COLO 205 = experiment: Growth inhibition of human COLO205 cells; how it was run: as §1
HCC 2998 = experiment: Growth inhibition of human HCC2998 cells; how it was run: as §1
HCT-116 = experiment: Growth inhibition of human HCT116 cells; how it was run: as §1
HCT-15 = experiment: Growth inhibition of human HCT15 cells; how it was run: as §1
HT-29 = experiment: Growth inhibition of human HT-29 cells; how it was run: as §1
KM12 = experiment: Growth inhibition of human KM12 cells; how it was run: as §1
SW-620 = experiment: Growth inhibition of human SW620 cells
How it was run: (§2)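 Compounds that passed a preliminary screen were tested at five doses in the NCI (Bethesda) in vitro Anticancer Screen Program against a 53-line human tumour panel spanning leukemia, lung, colon, CNS, melanoma, ovarian, renal, prostate and breast. Growth inhibition is reported as GI50.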

SF-268 = experiment: Growth inhibition of human SF268 cells; how it was run: as §1
SF-295 = experiment: Growth inhibition of human SF295 cells; how it was run: as §1
SF-539 = experiment: Growth inhibition of human SF539 cells; how it was run: as §1
SNB-19 = experiment: Growth inhibition of human SNB19 cells; how it was run: as §2
SNB-75 = experiment: Growth inhibition of human SNB75 cells; how it was run: as §2
U-251 = experiment: Growth inhibition of human U251 cells; how it was run: as §2
A498 = experiment: Growth inhibition of human A498 cells; how it was run: as §1
786-0 = experiment: Growth inhibition of human 786-0 cells; how it was run: as §1
ACHN = experiment: Growth inhibition of human ACHN cells; how it was run: as §1
CAKI-1 = experiment: Growth inhibition of human Caki1 cells; how it was run: as §1
RXF 393 = experiment: Growth inhibition of human RXF393 cells; how it was run: as §1
SN12C = experiment: Growth inhibition of human SN12C cells; how it was run: as §2
TK-10 = experiment: Growth inhibition of human TK10 cells; how it was run: as §2
UO-31 = experiment: Growth inhibition of human UO31 cells; how it was run: as §2
PC-3 = experiment: Growth inhibition of human PC3 cells; how it was run: as §1
OVCAR-3 = experiment: Growth inhibition of human OVCAR-3 cells; how it was run: as §1
OVCAR-4 = experiment: Growth inhibition of human OVCAR4 cells; how it was run: as §1
OVCAR-5 = experiment: Growth inhibition of human OVCAR5 cells; how it was run: as §1
OVCAR-8 = experiment: Growth inhibition of human OVCAR8 cells; how it was run: as §1
NCI/ADR-RES = experiment: Growth inhibition of human NCI/ADR-RES cells; how it was run: as §1
SK-OV-3 = experiment: Growth inhibition of human SKOV3 cells; how it was run: as §2
MCF7 [2] = experiment: Growth inhibition of human MCF7 cells; how it was run: as §1
MDA-MB-231 = experiment: Growth inhibition of human MDA-MB-231 cells; how it was run: as §1
[3] = Growth inhibition of human Hs 578T cells; how it was run: as §1
BT-549 = experiment: Growth inhibition of human BT549 cells; how it was run: as §1
T47D = experiment: Growth inhibition of human T47D cells; how it was run: as §2
LOX IMVI = experiment: Growth inhibition of human LOXIMVI cells; how it was run: as §1
Malme-3M = experiment: Growth inhibition of human MALME-3M cells; how it was run: as §1
M14 = experiment: Growth inhibition of human M14 cells; how it was run: as §1
MDA-MB-435 = experiment: Growth inhibition of human MDA-MB-435 cells; how it was run: as §1
SK-MEL-2 = experiment: Growth inhibition of human SK-MEL-2 cells; how it was run: as §1
SK-MEL-28 = experiment: Growth inhibition of human SK-MEL-28 cells; how it was run: as §1
SK-MEL-5 = experiment: Growth inhibition of human SK-MEL-5 cells; how it was run: as §1
UACC-257 = experiment: Growth inhibition of human UACC257 cells; how it was run: as §2
UACC-62 = experiment: Growth inhibition of human UACC62 cells; how it was run: as §2
MCF7 [4] = experiment: Cell cycle arrest in human MCF7 cells assessed as accumulation at G0 phase at 10 uM after 24 hrs by FACS analysis
How it was run: (§3)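 MCF-7 breast carcinoma cells were exposed to 10 µM test compound for 24 h, with DMSO as the vehicle control. Cell-cycle distribution was read by FACS as the percentage of cells in G0, G1, S and G2/M.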

MCF7 [5] = experiment: Cell cycle arrest in human MCF7 cells assessed as accumulation at G1 phase at 10 uM after 24 hrs by FACS analysis; how it was run: as §3
MCF7 [6] = experiment: Cell cycle arrest in human MCF7 cells assessed as accumulation at S phase at 10 uM after 24 hrs by FACS analysis; how it was run: as §3
MCF7 [7] = experiment: Cell cycle arrest in human MCF7 cells assessed as accumulation at G2/M phase at 10 uM after 24 hrs by FACS analysis; how it was run: as §3
MCF7 [8] = experiment: Cell cycle arrest in human MCF7 cells assessed as accumulation at G0 phase at 30 uM after 24 hrs by FACS analysis
How it was run: (§4)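 MCF-7 cells were treated at 30 µM for 24 h alongside a DMSO control. Fractions in G0, G1, S and G2/M phases were measured by FACS, and values are means of three experiments.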

MCF7 [9] = experiment: Cell cycle arrest in human MCF7 cells assessed as accumulation at G1 phase at 30 uM after 24 hrs by FACS analysis; how it was run: as §4
MCF7 [10] = experiment: Cell cycle arrest in human MCF7 cells assessed as accumulation at S phase at 30 uM after 24 hrs by FACS analysis; how it was run: as §4
MCF7 [11] = experiment: Cell cycle arrest in human MCF7 cells assessed as accumulation at G2/M phase at 30 uM after 24 hrs by FACS analysis; how it was run: as §4

GI50 (K562): 3.69 µM
GI50 (A549): inactive
GI50 (NCI-H226): inactive
GI50 (NCI-H23): 3.56 µM
GI50 (NCI-H322M): 12.9 µM
GI50 (NCI-H460): 3.74 µM
GI50 (NCI-H522): 4.1 µM
GI50 (COLO 205): 7.38 µM
GI50 (HCC 2998): 2.46 µM
GI50 (HCT-116): 1.39 µM
GI50 (HCT-15): 3.85 µM
GI50 (HT-29): 2 µM
GI50 (SW-620): 1.75 µM
GI50 (U-251): 2.12 µM
GI50 (786-0): 2.14 µM
GI50 (ACHN): 7.17 µM
GI50 (PC-3): inactive
GI50 (OVCAR-3): 2.4 µM
GI50 (OVCAR-4): 11.4 µM
GI50 (OVCAR-5): 3.11 µM
GI50 (OVCAR-8): 3.85 µM
GI50 (SK-OV-3): 31.4 µM
GI50 (MCF7 [2]): 1.74 µM
GI50 (MDA-MB-231): 13.8 µM
GI50 (BT-549): 12.3 µM
GI50 (T47D): 6.65 µM
GI50 (MDA-MB-435): 3.63 µM
GI50 (SK-MEL-2): 3.44 µM
GI50 (SK-MEL-28): 10.9 µM
GI50 (SK-MEL-5): 8.7 µM
Structure (SMILES): COc1cc(/C=C/C(=O)c2cccc(-n3cc(-c4ccc(Cl)cc4)[nH]c3=O)c2)cc(OC)c1OC
GI50 [1]: 3.92 µM
GI50 (EKVX): inactive
GI50 (HOP-62): inactive
GI50 (HOP-92): inactive
GI50 (KM12): 5.45 µM
GI50 (SF-268): 5.07 µM
GI50 (SF-295): 24.3 µM
GI50 (SF-539): 3.49 µM
GI50 (SNB-19): 16.1 µM
GI50 (SNB-75): inactive
GI50 (A498): 30.2 µM
GI50 (CAKI-1): inactive
GI50 (RXF 393): 3.22 µM
GI50 (SN12C): 5.14 µM
GI50 (TK-10): 6.46 µM
GI50 (UO-31): 7.03 µM
GI50 (NCI/ADR-RES): 2.36 µM
GI50 [3]: 5.96 µM
GI50 (LOX IMVI): 1.72 µM
GI50 (Malme-3M): 18.1 µM
GI50 (M14): 4.36 µM
GI50 (UACC-257): 17.4 µM
GI50 (UACC-62): 8.88 µM
Activity (MCF7 [4]): 4.49%
Activity (MCF7 [5]): 67.68%
Activity (MCF7 [6]): 13.91%
Activity (MCF7 [7]): 13.92%
Activity (MCF7 [8]): 12%
Activity (MCF7 [9]): 44%
Activity (MCF7 [10]): 17%
Activity (MCF7 [11]): 27%

GI50 (K562): 3.35 µM
GI50 (A549): 3.89 µM
GI50 (NCI-H226): 24.8 µM
GI50 (NCI-H23): 3.35 µM
GI50 (NCI-H322M): 10.6 µM
GI50 (NCI-H460): 2.49 µM
GI50 (COLO 205): 2.01 µM
GI50 (HCC 2998): 4.09 µM
GI50 (HCT-116): 3.02 µM
GI50 (HCT-15): 3.1 µM
GI50 (HT-29): 3.33 µM
GI50 (SW-620): 2.41 µM
GI50 (U-251): 1.61 µM
GI50 (786-0): 2.98 µM
GI50 (ACHN): 2.76 µM
GI50 (PC-3): 2.82 µM
GI50 (OVCAR-3): 3.08 µM
GI50 (OVCAR-4): 5.3 µM
GI50 (OVCAR-5): 5.44 µM
GI50 (OVCAR-8): 2.8 µM
GI50 (SK-OV-3): 11.1 µM
GI50 (MCF7 [2]): 2.47 µM
GI50 (MDA-MB-231): 3.86 µM
GI50 (BT-549): 9.32 µM
GI50 (T47D): 4.24 µM
GI50 (MDA-MB-435): 3.12 µM
GI50 (SK-MEL-2): 8.26 µM
GI50 (SK-MEL-28): 5.63 µM
GI50 (SK-MEL-5): 3.18 µM
Structure (SMILES): O=C(/C=C/c1cccc(O)c1)c1cccc(-n2cc(-c3ccccc3)[nH]c2=O)c1
GI50 [1]: 2.15 µM
GI50 (EKVX): 15.6 µM
GI50 (HOP-62): 6.93 µM
GI50 (HOP-92): 5.04 µM
GI50 (KM12): 1.83 µM
GI50 (SF-268): 4.53 µM
GI50 (SF-295): 18.2 µM
GI50 (SF-539): 1.98 µM
GI50 (SNB-19): 10.9 µM
GI50 (SNB-75): 12.1 µM
GI50 (A498): 14.3 µM
GI50 (CAKI-1): 13.3 µM
GI50 (RXF 393): 1.89 µM
GI50 (SN12C): 3.14 µM
GI50 (UO-31): 2.16 µM
GI50 (NCI/ADR-RES): 3.73 µM
GI50 [3]: 6.14 µM
GI50 (LOX IMVI): 1.85 µM
GI50 (Malme-3M): 6.21 µM
GI50 (M14): 4.53 µM
GI50 (UACC-257): 7.68 µM
GI50 (UACC-62): 3.65 µM
Activity (MCF7 [4]): 2.1%
Activity (MCF7 [5]): 57.26%
Activity (MCF7 [6]): 18.48%
Activity (MCF7 [7]): 22.16%
Activity (MCF7 [8]): 11.07%
Activity (MCF7 [9]): 53.92%
Activity (MCF7 [10]): 17.21%
Activity (MCF7 [11]): 17.8%
